Results gathered from unrelated publications.
Each line is one published result; the experiments were not run side by side.

Compound | assay | test system | conditions | measurement | value
CC1(CN)CCN(c2cnc3c(Sc4ccncc4Cl)n[nH]c3n2)CC1 |  | male Sprague-Dawley rat, plasma | intravenous, 2 mg/kg | clearance | 223 mL/min/kg
COc1ccccc1C(=O)/C=C/c1cn(Cc2cn(-c3ccnc4cc(Cl)ccc34)nn2)c2ccccc12 | haemolysis | human | 50 µM, 1 h, pH 7.4 | haemolysis | 1.7%
C=C(F)C(=O)N1CCN(c2nc(OC[C@@H]3CCCN3C)nc3c2CCN(c2cccc4cccc(Cl)c24)C3)C[C@@H]1CC#N |  | male Sprague-Dawley rat, plasma | intravenous, 5 mg/kg | clearance | 44 mL/min/kg
O=C1CC[C@H](N2Cc3cc(N4CCN(CC5CCN(c6ccc([C@@H]7c8ccc(O)cc8CC[C@@H]7c7ccccc7)cc6)CC5)CC4)ccc3C2=O)C(=O)N1 |  | male Sprague-Dawley rat, plasma | intravenous, 5 mg/kg, fed | clearance | 15.4 mL/min/kg
CN1Cc2c(N)cccc2C(=O)N1C1CCC(=O)NC1=O (centres unmarked) |  | male Sprague-Dawley rat, plasma | intravenous, 1 mg/kg | clearance | 31.8 mL/min/kg
Nc1ccc(/C=C/C(=O)NCc2cc3cc(-c4ccc(C(=O)N5CCC(F)(F)CC5)cc4)cc(-c4ccc(F)cc4)c3o2)cn1 |  | rat, plasma | intravenous, 1 mg/kg | clearance | 0.169 mL/min/kg
O=C(C=Cc1ccccc1)Nc1cc(-c2ccnc(N3CCC(O)CC3)c2)ccn1 |  | female Sprague-Dawley rat, plasma | intravenous, 5 mg/kg | clearance | 229 mL/min/kg
O=C1c2ccncc2C(=O)c2c1[nH]c1ccccc21 |  | rat, plasma | intravenous, 1 mg/kg, single dose | clearance | 13.1 mL/min
